Measurements published in ChEMBL document CHEMBL3351961, “In vitro antitumor activity evaluation of some 1,2,4-triazine derivatives bearing piperazine amide moiety against breast cancer cells” (Bioorg Med Chem, 2014).
Activity calls are given as the source filed them. The rule behind the calls is not given here.

Tests used:
MCF7 [1] = test: Cytotoxicity against human MCF7 cells after 24 hrs by MTT assay; type: functional, cell-based; settings: MCF7, 24 h, in the assay text read “XTT assay” for “MTT assay”
In short: (§1)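 Cells grown in RPMI with fetal calf serum, penicillin/streptomycin, 37 °C, 5% CO2. Seeded 2 × 10^4 cells/well, then 24 h. Medium replaced with compound at 3.9–500 µg/ml (DMSO stocks diluted in medium, final DMSO under 0.1%). XTT read-out of mitochondrial activity: 3 h at 37 °C, OD 480 nm (reference 680 nm). IC50 by non-linear regression; duplicate experiments; cisplatin positive control.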

[2] = Cytotoxicity against mouse NIH/3T3 cells after 24 hrs by MTT assay; type: cell-based; settings: NIH3T3, 24 h, in the assay text read “XTT assay” for “MTT assay”; in short: as §1
MCF7 [3] = test: Inhibition of DNA synthesis in human MCF7 cells at 44.18 ug/ml after 48 hrs by 5-bromo-20-deoxy-uridine incorporation method; type: functional; settings: MCF7, 48 h
In short: (§2)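 MCF-7 seeded at 2 × 10^4 cells/well and exposed to compound for 48 h at the stated concentration. BrdU added for 2 h at 37 °C, then anti-BrdU-POD for 90 min, PBS washes and colorimetric substrate. Inhibition taken relative to untreated control absorbance (set as 0%). Means of two independent experiments ± SD of four wells.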

MCF7 [4] = test: Induction of apoptosis in human MCF7 cells assessed as viable cells level at cytotoxic IC50 level after 24 hrs by Annexin V/PI dual staining based flow cytometry (reference value: 94.36 %); type: functional
MCF7 [5] = test: Induction of apoptosis in human MCF7 cells assessed as late apoptotic cells level at cytotoxic IC50 level after 24 hrs by Annexin V/PI dual staining based flow cytometry (reference value: 1.52 %); type: functional
MCF7 [6] = test: Induction of apoptosis in human MCF7 cells assessed as early apoptotic cells level at cytotoxic IC50 level after 24 hrs by Annexin V/PI dual staining based flow cytometry (reference value: 0.46%); type: functional
MCF7 [7] = test: Induction of apoptosis in human MCF7 cells assessed as necrotic cells level at cytotoxic IC50 level after 24 hrs by Annexin V/PI dual staining based flow cytometry (reference value: 3.66 %); type: functional
MCF7 [8] = test: Inhibition of DNA synthesis in human MCF7 cells at 22.09 ug/ml after 48 hrs by 5-bromo-20-deoxy-uridine incorporation method; type: functional; settings: MCF7, 48 h; in short: as §2
MCF7 [9] = test: Inhibition of DNA synthesis in human MCF7 cells at 30.63 ug/ml after 48 hrs by 5-bromo-20-deoxy-uridine incorporation method; type: functional; settings: MCF7, 48 h; in short: as §2
MCF7 [10] = test: Inhibition of DNA synthesis in human MCF7 cells at 15.32 ug/ml after 48 hrs by 5-bromo-20-deoxy-uridine incorporation method; type: functional; settings: MCF7, 48 h; in short: as §2
MCF7 [11] = test: Inhibition of DNA synthesis in human MCF7 cells at 61.26 ug/ml after 48 hrs by 5-bromo-20-deoxy-uridine incorporation method; type: functional; settings: MCF7, 48 h; in short: as §2
MCF7 [12] = test: Inhibition of DNA synthesis in human MCF7 cells at cytotoxic IC50 level after 24 hrs by 5-bromo-20-deoxy-uridine incorporation method; type: functional
In short: (§3)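 BrdU ELISA on MCF-7 seeded at 2 × 10^4 cells/well. Compounds given at IC50/2, IC50 and 2 × IC50 (from the XTT assay) for 24 h or 48 h. BrdU added for 2 h at 37 °C, then anti-BrdU-POD for 90 min, three PBS washes and colorimetric substrate. Untreated control absorbance set as 0% inhibition. Means of two independent experiments ± SD of four wells; cisplatin positive control.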

MCF7 [13] = test: Inhibition of DNA synthesis in human MCF7 cells at 2 times cytotoxic IC50 level after 24 hrs by 5-bromo-20-deoxy-uridine incorporation method; type: functional; in short: as §3
MCF7 [14] = test: Inhibition of DNA synthesis in human MCF7 cells at 0.5 times cytotoxic IC50 level after 24 hrs by 5-bromo-20-deoxy-uridine incorporation method; type: functional; in short: as §3
MCF7 [15] = test: Inhibition of DNA synthesis in human MCF7 cells at 2 times cytotoxic IC50 level after 48 hrs by 5-bromo-20-deoxy-uridine incorporation method; type: functional; in short: as §3
MCF7 [16] = test: Inhibition of DNA synthesis in human MCF7 cells at cytotoxic IC50 level after 48 hrs by 5-bromo-20-deoxy-uridine incorporation method; type: functional; in short: as §3
MCF7 [17] = test: Inhibition of DNA synthesis in human MCF7 cells at 0.5 times cytotoxic IC50 level after 48 hrs by 5-bromo-20-deoxy-uridine incorporation method; type: functional; in short: as §3

Row | SMILES | IC50 (MCF7 [1]) [µM] | IC50 [2] [µM] | other results
1 | Cc1ccc(-c2nnc(N3CCN(C(=O)CN4CCN(c5ccccc5)CC4)CC3)nc2-c2ccc(C)cc2)cc1 | 914 | > 914 | 
2 | COc1ccccc1N1CCN(CC(=O)N2CCN(c3nnc(-c4ccc(C)cc4)c(-c4ccc(C)cc4)n3)CC2)CC1 | 59.4 | 133 | inhibition at 44.18 µg/mL (MCF7 [3]): 78.7%; Activity (MCF7 [4]): 63.4%; Activity (MCF7 [5]): 5.8%; Activity (MCF7 [6]): 2.6%; Activity (MCF7 [7]): 28.2%; inhibition at 22.09 µg/mL (MCF7 [8]): 78.5%
3 | COc1ccc(-c2nnc(N3CCN(C(=O)CN4CCN(c5ccccc5OC)CC4)CC3)nc2-c2ccc(OC)cc2)cc1 | > 821 | > 821 | 
4 | O=C(CN1CCN(c2ccccc2)CC1)N1CCN(c2nnc(-c3ccccc3)c(-c3ccccc3)n2)CC1 | > 963 | > 963 | 
5 | COc1ccc(N2CCN(CC(=O)N3CCN(c4nnc(-c5ccc(C)cc5)c(-c5ccc(C)cc5)n4)CC3)CC2)cc1 | 53 | 116 | inhibition at 30.63 µg/mL (MCF7 [9]): 86%; Activity (MCF7 [4]): 66.5%; inhibition at 15.32 µg/mL (MCF7 [10]): 76.7%; Activity (MCF7 [5]): 6.2%; inhibition at 61.26 µg/mL (MCF7 [11]): 88.9%; inhibition (INH) (MCF7 [12]): 77.82%; Activity (MCF7 [6]): 0.6%; Activity (MCF7 [7]): 26.7%; inhibition (INH) (MCF7 [13]): 88.52%; inhibition (INH) (MCF7 [14]): 56.94%
6 | O=C(CN1CCN(c2ccccc2Cl)CC1)N1CCN(c2nnc(-c3ccc(Cl)cc3)c(-c3ccc(Cl)cc3)n2)CC1 | 396 | > 803 | 
7 | COc1ccccc1N1CCN(CC(=O)N2CCN(c3nnc(-c4ccc(Cl)cc4)c(-c4ccc(Cl)cc4)n3)CC2)CC1 | 330 | 404 | 
8 | O=C(CN1CCN(c2ccc([N+](=O)[O-])cc2)CC1)N1CCN(c2nnc(-c3ccc(Cl)cc3)c(-c3ccc(Cl)cc3)n2)CC1 | > 790 | > 790 | 
9 | COc1ccccc1N1CCN(CC(=O)N2CCN(c3nnc(-c4ccccc4)c(-c4ccccc4)n3)CC2)CC1 | 167 | 444 | inhibition (MCF7 [15]): Active; inhibition (MCF7 [16]): Active; Activity (MCF7 [4]): 82.5%; Activity (MCF7 [5]): 0.4%; inhibition (INH) (MCF7 [12]): 76.35%; Activity (MCF7 [6]): 0%; Activity (MCF7 [7]): 17.1%; inhibition (INH) (MCF7 [13]): 81.61%; inhibition (INH) (MCF7 [14]): 22.44%; inhibition (MCF7 [17]): Active
10 | COc1ccc(-c2nnc(N3CCN(C(=O)CN4CCN(c5ccc(OC)cc5)CC4)CC3)nc2-c2ccc(OC)cc2)cc1 | > 821 | > 821 | 
11 | Cc1ccc(-c2nnc(N3CCN(C(=O)CN4CCN(c5ccccc5Cl)CC4)CC3)nc2-c2ccc(C)cc2)cc1 | 859 | > 859 | 
12 | COc1ccc(-c2nnc(N3CCN(C(=O)CN4CCN(c5ccc([N+](=O)[O-])cc5)CC4)CC3)nc2-c2ccc(OC)cc2)cc1 | > 801 | > 801 | 
13 | COc1ccc(-c2nnc(N3CCN(C(=O)CN4CCN(c5ccccc5)CC4)CC3)nc2-c2ccc(OC)cc2)cc1 | > 864 | > 864 | 
14 | Cc1ccc(-c2nnc(N3CCN(C(=O)CN4CCN(c5cccc(Cl)c5)CC4)CC3)nc2-c2ccc(C)cc2)cc1 | 797 | 859 | 
15 | O=C(CN1CCN(c2ccccc2Cl)CC1)N1CCN(c2nnc(-c3ccccc3)c(-c3ccccc3)n2)CC1 | 263 | 350 | 
16 | O=C(CN1CCN(c2ccc([N+](=O)[O-])cc2)CC1)N1CCN(c2nnc(-c3ccccc3)c(-c3ccccc3)n2)CC1 | > 886 | > 886 | 

Row | SMILES | IC50 (MCF7 [1]) [µM] | IC50 [2] [µM] | other results
17 | COc1ccc(-c2nnc(N3CCN(C(=O)CN4CCN(c5cccc(OC)c5)CC4)CC3)nc2-c2ccc(OC)cc2)cc1 | > 821 | > 821 | 
18 | O=C(CN1CCN(c2ccc(Cl)cc2)CC1)N1CCN(c2nnc(-c3ccccc3)c(-c3ccccc3)n2)CC1 | 56.3 | 113 | inhibition (INH) (MCF7 [15]): 62.34%; inhibition (INH) (MCF7 [16]): 52.05%; Activity (MCF7 [4]): 76.4%; Activity (MCF7 [5]): 10.3%; Activity (MCF7 [6]): 2.1%; Activity (MCF7 [7]): 11.2%; inhibition (INH) (MCF7 [17]): 24.98%
19 | O=C(CN1CCN(c2ccccc2)CC1)N1CCN(c2nnc(-c3ccc(Cl)cc3)c(-c3ccc(Cl)cc3)n2)CC1 | > 850 | > 850 | 
20 | COc1ccc(N2CCN(CC(=O)N3CCN(c4nnc(-c5ccccc5)c(-c5ccccc5)n4)CC3)CC2)cc1 | > 911 | > 911 | 
21 | COc1ccc(N2CCN(CC(=O)N3CCN(c4nnc(-c5ccc(Cl)cc5)c(-c5ccc(Cl)cc5)n4)CC3)CC2)cc1 | > 809 | > 809 | 
22 | COc1ccc(-c2nnc(N3CCN(C(=O)CN4CCN(c5ccc(Cl)cc5)CC4)CC3)nc2-c2ccc(OC)cc2)cc1 | 607 | > 814 | 
23 | Cc1ccc(-c2nnc(N3CCN(C(=O)CN4CCN(c5ccc([N+](=O)[O-])cc5)CC4)CC3)nc2-c2ccc(C)cc2)cc1 | 845 | > 845 | 
24 | O=C(CN1CCN(c2cccc(Cl)c2)CC1)N1CCN(c2nnc(-c3ccc(Cl)cc3)c(-c3ccc(Cl)cc3)n2)CC1 | > 803 | > 803 | 
25 | O=C(CN1CCN(c2cccc(Cl)c2)CC1)N1CCN(c2nnc(-c3ccccc3)c(-c3ccccc3)n2)CC1 | 56.3 | 178 | inhibition (INH) (MCF7 [15]): 70.18%; inhibition (INH) (MCF7 [16]): 61.16%; Activity (MCF7 [4]): 76.9%; Activity (MCF7 [5]): 9.4%; inhibition (INH) (MCF7 [12]): 31.36%; Activity (MCF7 [6]): 2.2%; Activity (MCF7 [7]): 11.5%; inhibition (INH) (MCF7 [13]): 41.48%; inhibition (INH) (MCF7 [14]): 26.06%; inhibition (INH) (MCF7 [17]): 56.59%
26 | COc1ccc(-c2nnc(N3CCN(C(=O)CN4CCN(c5ccccc5Cl)CC4)CC3)nc2-c2ccc(OC)cc2)cc1 | > 814 | > 814 | 
27 | COc1cccc(N2CCN(CC(=O)N3CCN(c4nnc(-c5ccc(Cl)cc5)c(-c5ccc(Cl)cc5)n4)CC3)CC2)c1 | 149 | 202 | Activity (MCF7 [4]): 71.3%; Activity (MCF7 [5]): 3.3%; Activity (MCF7 [6]): 0.9%; Activity (MCF7 [7]): 24.5%
28 | Cc1ccc(-c2nnc(N3CCN(C(=O)CN4CCN(c5ccc(Cl)cc5)CC4)CC3)nc2-c2ccc(C)cc2)cc1 | 660 | 567 | 
29 | O=C(CN1CCN(c2ccc(Cl)cc2)CC1)N1CCN(c2nnc(-c3ccc(Cl)cc3)c(-c3ccc(Cl)cc3)n2)CC1 | > 803 | > 803 | 
30 | COc1cccc(N2CCN(CC(=O)N3CCN(c4nnc(-c5ccccc5)c(-c5ccccc5)n4)CC3)CC2)c1 | > 911 | 361 | 
31 | COc1cccc(N2CCN(CC(=O)N3CCN(c4nnc(-c5ccc(C)cc5)c(-c5ccc(C)cc5)n4)CC3)CC2)c1 | 867 | > 866 | 
32 | COc1ccc(-c2nnc(N3CCN(C(=O)CN4CCN(c5cccc(Cl)c5)CC4)CC3)nc2-c2ccc(OC)cc2)cc1 | > 814 | > 814 | 
